Test results as given in ChEMBL document CHEMBL1124700, “1,4-Dihydronaphthoquinones, hydroindoloquinones, benzofurans, and benzothiophenes as inhibitors of 5-lipoxygenase. Synthesis and structure-activity studies” (J Med Chem, 1990).

Organism: Rattus norvegicus
Experiment: Ex vivo inhibition of LTB4 production was determined
Format: functional, organism-based
Details: not given; call rule not given here
Method in brief: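 Male Sprague-Dawley rats (225–275 g), fasted 18 h, given 50 mg/kg orally in 1.0 mL solution; controls received 1.0 mL vehicle; five rats per compound. Heparinized vena cava blood taken 2 h post-dose under anesthesia; 1.0 mL stimulated with A23187 (30 μM) 30 min at 37 °C. Plasma LTB4 by radioimmunoassay; percent inhibition from group mean vs control mean; Wilcoxon rank sum statistics.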

Structure (SMILES)	IC50 [µM]
O=C1C=CC(=O)c2ccccc21	< 20

Organism: Rattus norvegicus
Experiment: In vitro inhibition of LTC4/D4 (leukotriene) production in rat peritoneal mononuclear cells.
Format: functional, cell-based
Details: not given
Method in brief: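 Rat peritoneal mononuclear cells challenged with calcium ionophore A23187 in presence of cysteine. Initial screen at 10 μg/mL, duplicate determinations, expressed as percent of control. IC50 from follow-up testing, interpolated from log dose–response plot. LTC4/D4 measured by guinea pig ileum bioassay (atropinized, mepyramine-treated) or, later, LTC4-selective radioimmunoassay.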

Structure (SMILES)	IC50
C=Cc1c(OCC)c(OC)c2ccccc2c1OC	Not Active
COc1c(-c2ccccc2)c(-c2ccccc2)c(OC(C)=O)c2ccn(C)c12	Not Active

Same assay, conditions: Rattus norvegicus; read-out: IC50

Structure (SMILES)	IC50 [nM]
CCOc1c(C(C)O[Si](C)(C)C(C)(C)C)c(OC(C)=O)c2ccccc2c1OC (stereo unspecified)	23900
CCOc1c(C(C)O)c(OC)c2ccccc2c1OC (stereo unspecified)	86000
CCCCc1cc(OC)c2ccccc2c1OC	40900
COc1c(C)c(-c2ccccc2)c(O)c2ccoc12	1250
CCOC(=O)c1c(-c2ccccc2)c(OC(C)=O)c2ccccc2c1OC	5810
CCc1c(CC)c(OC(C)=O)c2c(C)c(C)cc(C)c2c1OC	15700
CCCCc1cccc2c(OC)c(CC)c(CC)c(OC(C)=O)c12	14100
CCCCC1=CC(=O)c2sccc2C1=O	23500
CCCCc1cc(OC)c2c(C)c(C)c(C)c(C)c2c1OC(C)=O	44000
CCCCC1=CC(=O)c2occc2C1=O	2050
CCc1c(CC)c(OC(C)=O)c2c(C)ccc(C)c2c1OC	13000
CCCCc1cc(OC)c2c(C)ccc(C)c2c1OC(C)=O	7350
CCOC(=O)c1c(CC)c(OC(C)=O)c2ccccc2c1OC	1160
CCCCC1=CC(=O)c2ccccc2C1=O	2240
COc1cc(-c2ccccc2)c(O)c2ccoc12	2200
CCCCc1c(CCCC)c(OC(C)=O)c2ccccc2c1OC	6020
COc1cc(-c2ccccc2)c(OC(C)=O)c2ccn(C)c12	3860
CCOC(=O)c1c(CC)c(OC)c2ccccc2c1OC(C)=O	3760
COc1c(-c2ccccc2)c(-c2ccccc2)c(O)c2ccoc12	4390
CCCCCc1c(C(=O)OCC)c(OC(C)=O)c2ccccc2c1OC	8920
CCCCc1cc(OC)c2ccc(OC)cc2c1OC(C)=O	1380
COc1c(-c2ccccc2)c(-c2ccccc2)c(OC(C)=O)c2ccccc12	11000
CCc1c(CC)c(OC)c2c(ccn2C)c1OC(C)=O	2030
CCCCc1cc(OC)c2ccccc2c1O	1470
CCCCc1cc(OC)c2occc2c1O	11900
CCc1c(CC)c(OC(C)=O)c2c(C)c(C)c(C)c(C)c2c1OC	37300
CCCCc1cc(OC)c2c(C)cc(C)c(C)c2c1OC(C)=O	11900
CCCc1c(CCC)c(OC(C)=O)c2ccccc2c1OC	1430

Results, then the molecule that gave them:

IC50 [nM]	Structure (SMILES)
620	CCCCc1cc(OC)c2c(C)cccc2c1OC(C)=O
200	CCCCc1c(C)c(OC)c2ccccc2c1OC(C)=O
990	CCCCc1c(CC)c(OC)c2ccccc2c1OC(C)=O
460	CCCCc1cc(OC)c2sccc2c1OC(C)=O
760	CCCCc1c(C)c(OC)c2c(ccn2C)c1OC(C)=O
940	CCCCCc1c(C(=O)OCC)c(OC)c2ccccc2c1OC(C)=O
260	CCCCc1cc(OC)c2c(OC)cccc2c1OC(C)=O
1130	CCCCc1c(CC)c(OC(C)=O)c2ccccc2c1OC
720	CCCCc1cc(OC)c2c(ccn2C)c1OC(C)=O
400	CCc1c(CC)c(OC(C)=O)c2ccccc2c1OC
440	CCCCc1cc(OC)c2ccccc2c1OC(C)=O [BUNAPROLAST]
690	CCc1c(CC)c(OC(C)=O)c2cc(OC)ccc2c1OC
110	CCCCc1cc(OC)c2occc2c1OC(C)=O
1150	CCCCc1c(CCCC)c(OC)c2occc2c1O
890	CCc1c(CC)c(OC)c2c(OC)cccc2c1OC(C)=O
1050	CCCCc1cc(OC)c2sccc2c1O
760	CCCCc1c(C)c(OC(C)=O)c2ccn(C)c2c1OC
830	CCc1c(CC)c(OC)c2c(C)cccc2c1OC(C)=O
480	CCCCc1ccc2c(OC(C)=O)c(CCCC)cc(OC)c2c1
940	CCCCc1ccc2c(OC(C)=O)c(CC)c(CC)c(OC)c2c1

Target: T1, Polyunsaturated fatty acid 5-lipoxygenase (Rattus norvegicus) (UniProt P12527)
T1 sequence (whole entry): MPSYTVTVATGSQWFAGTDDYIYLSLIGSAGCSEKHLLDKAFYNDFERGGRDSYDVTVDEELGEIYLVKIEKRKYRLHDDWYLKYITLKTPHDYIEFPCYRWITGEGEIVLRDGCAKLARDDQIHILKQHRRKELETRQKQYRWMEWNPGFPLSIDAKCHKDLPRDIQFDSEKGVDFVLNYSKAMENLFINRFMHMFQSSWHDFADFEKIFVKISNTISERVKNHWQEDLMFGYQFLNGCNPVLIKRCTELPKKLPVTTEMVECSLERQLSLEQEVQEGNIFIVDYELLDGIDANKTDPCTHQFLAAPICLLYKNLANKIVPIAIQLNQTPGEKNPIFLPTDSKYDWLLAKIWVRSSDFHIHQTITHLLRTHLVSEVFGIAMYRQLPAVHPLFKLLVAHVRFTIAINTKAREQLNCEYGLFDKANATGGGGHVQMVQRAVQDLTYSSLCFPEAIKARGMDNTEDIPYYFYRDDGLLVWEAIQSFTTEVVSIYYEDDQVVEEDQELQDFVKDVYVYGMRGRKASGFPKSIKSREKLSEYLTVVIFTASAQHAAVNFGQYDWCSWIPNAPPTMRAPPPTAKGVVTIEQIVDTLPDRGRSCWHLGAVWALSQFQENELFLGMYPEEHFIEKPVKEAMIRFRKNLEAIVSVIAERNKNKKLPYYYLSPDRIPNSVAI
Experiment: Ex vivo inhibition of LTB4 production in rat blood following 50 mg/kg p.o.
Format: functional, organism-based
Parameters: dose 50 mg/kg
Details: at 50 mg/kg
Method in brief: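 Male Sprague-Dawley rats (225–275 g), fasted 18 h, given test compound orally at 50 mg/kg; controls got vehicle; five rats per compound. At 2 h, anesthetized; heparinized blood from vena cava. Blood (1.0 mL) stimulated with A23187 (30 μM), 30 min, 37 °C; plasma LTB4 by radioimmunoassay. Percent inhibition from mean treated vs mean control; Wilcoxon rank sum.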

Structure (SMILES)	inhibition [%]
CCc1c(CC)c(OC(C)=O)c2c(C)c(C)cc(C)c2c1OC	14.7
CCCCc1cccc2c(OC)c(CC)c(CC)c(OC(C)=O)c12	30.5
CCCCc1cc(OC)c2c(C)c(C)c(C)c(C)c2c1OC(C)=O	41.2
CCc1c(CC)c(OC(C)=O)c2c(C)ccc(C)c2c1OC	50.6
CCCCc1cc(OC)c2c(C)ccc(C)c2c1OC(C)=O	19.1
CCCCc1c(CCCC)c(OC(C)=O)c2ccccc2c1OC	29.2
CCc1c(CC)c(OC(C)=O)c2c(C)c(C)c(C)c(C)c2c1OC	-4.9
CCCCc1cc(OC)c2c(C)cc(C)c(C)c2c1OC(C)=O	35.4

Results, then the molecule that gave them:

inhibition [%]	Structure (SMILES)
31.8	CCCCc1cc(OC)c2c(C)cccc2c1OC(C)=O
17.5	CCCCc1cc(OC)c2c(OC)cccc2c1OC(C)=O
74.8	CCc1c(CC)c(OC(C)=O)c2ccccc2c1OC
61.1	CCCCc1cc(OC)c2ccccc2c1OC(C)=O [BUNAPROLAST]
40.6	CCc1c(CC)c(OC)c2c(C)cccc2c1OC(C)=O
19.2	CCCCc1ccc2c(OC(C)=O)c(CCCC)cc(OC)c2c1
17	CCCCc1ccc2c(OC(C)=O)c(CC)c(CC)c(OC)c2c1
